Consider 6 molecules from ChEMBL document CHEMBL3352533, “Multi-dimensional target profiling of N,4-diaryl-1,3-thiazole-2-amines as potent inhibitors of eicosanoid metabolism” (Eur J Med Chem, 2014).

Series [1] addresses T1, Prostaglandin G/H synthase 2 (Homo sapiens) (UniProt P35354).
T1 sequence (whole entry): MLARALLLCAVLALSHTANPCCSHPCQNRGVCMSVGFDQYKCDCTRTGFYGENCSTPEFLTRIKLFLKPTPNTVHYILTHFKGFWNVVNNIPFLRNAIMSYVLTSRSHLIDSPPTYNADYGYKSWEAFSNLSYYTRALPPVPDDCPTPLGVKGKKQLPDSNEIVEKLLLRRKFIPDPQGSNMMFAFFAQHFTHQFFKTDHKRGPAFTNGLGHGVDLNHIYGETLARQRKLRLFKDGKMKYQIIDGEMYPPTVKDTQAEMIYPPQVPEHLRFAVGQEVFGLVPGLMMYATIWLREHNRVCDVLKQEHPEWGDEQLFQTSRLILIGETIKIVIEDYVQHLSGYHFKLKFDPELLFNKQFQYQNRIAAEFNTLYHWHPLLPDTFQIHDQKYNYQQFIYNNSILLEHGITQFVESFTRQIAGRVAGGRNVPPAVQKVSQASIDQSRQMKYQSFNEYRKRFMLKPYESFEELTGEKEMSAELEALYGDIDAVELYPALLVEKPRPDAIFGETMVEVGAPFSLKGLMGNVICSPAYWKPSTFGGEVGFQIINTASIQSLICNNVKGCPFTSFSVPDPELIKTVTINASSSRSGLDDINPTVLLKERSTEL
Put plainly: Inhibition of COX2-mediated PGE2 formation in IL1beta/TNFalpha-stimulated human HeLa cells using arachidonic acid as substrate assessed as residual activity at 10 uM measured after 30 mins by ELISA. In kind it is cell-based. Summed up: (§1)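 HeLa cells (3 × 10^4/well) grown 24 h, then induced with 1 ng/ml IL1β and 5 ng/ml TNFα for 24 h; washed three times with PBS containing fatty-acid-free BSA 1 mg/ml. Medium with cytokines plus compound or DMSO for 30 min, stopped on ice; supernatant PGE2 by ELISA, percent of DMSO control. Three experiments, mean ± S.E.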

Series [2] addresses T2, Polyunsaturated fatty acid lipoxygenase ALOX12 (Homo sapiens) (UniProt P18054).
T2 sequence (whole entry): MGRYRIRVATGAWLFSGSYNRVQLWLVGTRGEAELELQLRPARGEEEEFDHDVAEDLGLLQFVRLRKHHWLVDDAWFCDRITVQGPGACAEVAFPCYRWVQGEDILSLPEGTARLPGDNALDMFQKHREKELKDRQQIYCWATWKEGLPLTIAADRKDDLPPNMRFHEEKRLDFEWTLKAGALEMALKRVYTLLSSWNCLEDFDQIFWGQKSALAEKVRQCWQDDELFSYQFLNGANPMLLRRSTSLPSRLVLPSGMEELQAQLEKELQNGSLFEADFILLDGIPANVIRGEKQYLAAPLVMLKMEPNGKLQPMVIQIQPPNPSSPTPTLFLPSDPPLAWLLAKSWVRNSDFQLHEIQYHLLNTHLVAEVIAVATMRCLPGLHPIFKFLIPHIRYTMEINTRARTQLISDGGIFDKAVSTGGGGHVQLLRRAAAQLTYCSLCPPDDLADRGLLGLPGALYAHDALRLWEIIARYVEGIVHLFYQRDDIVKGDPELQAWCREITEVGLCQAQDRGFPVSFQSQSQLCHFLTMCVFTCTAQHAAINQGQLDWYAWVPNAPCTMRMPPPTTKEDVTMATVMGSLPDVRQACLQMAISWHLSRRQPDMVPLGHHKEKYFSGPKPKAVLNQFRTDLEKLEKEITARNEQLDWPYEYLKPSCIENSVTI
Description: Inhibition of 12-LO-mediated 12-HPETE formation in human platelets using arachidonic acid as substrate assessed as residual activity at 50 uM preincubated for 15 mins before substrate addition measured after 10 mins. Summed up:
(§2)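 Freshly isolated human platelets (10^8 in 1 ml PBS pH 7.4 with 1 mg/ml glucose and 1 mM CaCl2) preincubated with compound or DMSO 15 min at 37 °C, then 10 µM AA added; 10 min at 37 °C, stopped with ice-cold methanol. HPLC: 12-H(P)ETE for 12-LO, 12-HHT for COX-1; percent of DMSO control, n ≥ 3, mean ± S.E.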

For series [3], the target named is T3, Polyunsaturated fatty acid lipoxygenase ALOX15 (Homo sapiens) (UniProt P16050).
T3 sequence (whole entry): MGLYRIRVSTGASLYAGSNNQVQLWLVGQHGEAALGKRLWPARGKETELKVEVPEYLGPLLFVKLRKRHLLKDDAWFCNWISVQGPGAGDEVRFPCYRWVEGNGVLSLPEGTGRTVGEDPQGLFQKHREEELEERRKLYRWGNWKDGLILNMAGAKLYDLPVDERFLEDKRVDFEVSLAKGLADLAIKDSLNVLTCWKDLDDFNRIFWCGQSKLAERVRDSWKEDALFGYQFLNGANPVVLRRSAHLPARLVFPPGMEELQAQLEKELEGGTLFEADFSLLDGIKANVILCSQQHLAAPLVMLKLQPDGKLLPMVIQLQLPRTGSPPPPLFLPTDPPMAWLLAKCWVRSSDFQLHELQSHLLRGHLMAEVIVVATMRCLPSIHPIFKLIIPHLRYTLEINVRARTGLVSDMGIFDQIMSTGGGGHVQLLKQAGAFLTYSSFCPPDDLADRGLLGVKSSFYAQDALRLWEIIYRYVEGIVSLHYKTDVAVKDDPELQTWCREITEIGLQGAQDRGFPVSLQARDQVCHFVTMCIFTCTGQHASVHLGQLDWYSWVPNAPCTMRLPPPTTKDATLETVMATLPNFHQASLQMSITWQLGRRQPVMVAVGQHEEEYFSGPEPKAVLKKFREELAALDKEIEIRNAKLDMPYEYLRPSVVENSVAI
Description: Inhibition of 15-LO1-mediated 15-HPETE formation in human eosinophil using arachidonic acid as substrate assessed as residual activity at 50 uM preincubated for 15 mins before substrate addition measured after 10 mins. Put shortly: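 Freshly isolated human PMNL (5 × 10^6/ml PBS-glucose, 1 mM CaCl2), with 15-LO1 from contaminating eosinophils, preincubated with compound 15 min at 37 °C; stimulated with 2.5 µM A23187 plus 20 µM AA for 10 min at 37 °C, methanol stop. 15-H(P)ETE peak quantified by HPLC as percent of DMSO control; n ≥ 3, mean ± S.E.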

The target of series [4] is Prostaglandin G/H synthase 1 (Homo sapiens) (UniProt P23219). Put plainly: Inhibition of COX1 in human platelets using arachidonic acid as substrate assessed as residual activity at 10 uM preincubated for 15 mins before substrate addition measured after 10 mins. Summed up: as §2
The nature of series [5]: Cytotoxicity against human U937 cells at 30 uM after 48 hrs by LDH assay. In kind it is cell-based. The settings on record: u-937, 48 h. Put shortly:
(§3)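 U937 cells (DSMZ; RPMI, 10% FCS, 37 °C, 5% CO2) seeded at 1.5 × 10^4 cells/well, exposed to test agent or DMSO vehicle for 48 h. Supernatant collected after centrifugation; LDH release quantified by kit, expressed relative to detergent-lysed maximum (100%). Three experiments, mean ± S.E.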

The nature of series [6]: Cytotoxicity against human U937 cells at 100 uM after 48 hrs by LDH assay. In kind it is cell-based. The settings on record: u-937, 48 h. Summed up: as §3
The target in series [7] is Prostaglandin G/H synthase 1 (Homo sapiens) (UniProt P23219). Description: Inhibition of COX1 in human platelets using arachidonic acid as substrate assessed as residual activity at 50 uM preincubated for 15 mins before substrate addition measured after 10 mins. Summed up: as §2
For series [8], the target named is T1, Prostaglandin G/H synthase 2 (Homo sapiens). Put plainly: Inhibition of COX2-mediated PGE2 formation in IL1beta/TNFalpha-stimulated human HeLa cells using arachidonic acid as substrate assessed as residual activity at 50 uM measured after 30 mins by ELISA. In kind it is cell-based. Summed up: as §1

Chain of Prostaglandin G/H synthase 1 (Homo sapiens) (P23219 whole entry): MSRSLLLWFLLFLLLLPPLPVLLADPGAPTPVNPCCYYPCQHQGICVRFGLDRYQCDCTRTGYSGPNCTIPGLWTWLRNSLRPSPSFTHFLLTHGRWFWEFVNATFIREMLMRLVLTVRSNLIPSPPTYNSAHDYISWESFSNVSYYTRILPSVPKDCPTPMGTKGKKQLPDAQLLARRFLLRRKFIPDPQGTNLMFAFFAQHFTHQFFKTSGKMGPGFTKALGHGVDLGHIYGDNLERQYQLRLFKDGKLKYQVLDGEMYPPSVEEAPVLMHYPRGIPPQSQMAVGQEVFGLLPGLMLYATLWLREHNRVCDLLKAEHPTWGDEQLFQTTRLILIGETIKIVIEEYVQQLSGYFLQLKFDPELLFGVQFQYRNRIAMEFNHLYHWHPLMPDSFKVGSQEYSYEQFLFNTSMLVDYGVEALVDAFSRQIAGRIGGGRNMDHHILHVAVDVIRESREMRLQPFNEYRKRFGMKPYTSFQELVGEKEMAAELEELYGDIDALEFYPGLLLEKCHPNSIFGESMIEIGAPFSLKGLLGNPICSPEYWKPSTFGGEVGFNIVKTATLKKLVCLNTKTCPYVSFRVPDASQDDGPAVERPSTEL

As to `Oc1ccc(Nc2nc(-c3ccc(Cl)c(Cl)c3)cs2)cc1`, the Activity was 15.1% in series [1], 32.6% in series [2], above 70% in series [3] and 69.4% in series [4].

`Oc1ccccc1Nc1nc(-c2ccc(Cl)cc2)cs1`: the Activity in series [1] was 9.1%; in series [5], 0.9%; in series [2], above 70%; in series [3], above 70%; in series [4] it was 67.4%.

On to `CC(c1cc2ccccc2s1)N(O)C(N)=O` (stereo unspecified) [ZILEUTON], for which the Activity in series [6] amounted to 1.5%.

On to `FC(F)(F)c1cc(Nc2nc(-c3ccc(Cl)cc3)cs2)cc(C(F)(F)F)c1`, for which the Activity in series [5] was 18.2%; in series [2], above 70%; in series [3] it was above 70%; in series [7], 13.7%; in series [8] it was 45.1%.

Consider `OC(c1ccc(Nc2nc(-c3ccc(Cl)cc3)cs2)cc1)(C(F)(F)F)C(F)(F)F`, for which the Activity in series [5] is 21.7%; in series [2], above 70%; in series [3], above 70%; in series [7], 2.6%; in series [8], 42.9%.

For `CCCCCC(O)c1cccc(OCc2ccc3ccccc3n2)c1` (stereo unspecified) [REV-5901], the Activity in series [6] is reported as 28.3%.
